In article PMC6447837 (Cancer Science, 2019):

What was measured:
Yes = Yes (Homo sapiens, UniProt P07947); assay: Radiometric kinase IC50 assay; assay type: biochemical
HepG2 = settings: HepG2, Hepatocarcinoma; ref Zhang et al (2016) 35; cited from earlier work
Bxpc‐3 cells [1] = assay: Colony formation assay; assay type: cell-based, human; settings: 18 days
In short: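 Cells were seeded at 5000-8000 per well and treated with test compound the next day, from DMSO stocks diluted in medium. Medium with vehicle or compound was replaced every 4 days. Cells were then methanol-fixed and crystal violet-stained. Colonies of more than 50 cells were counted under an inverted microscope and expressed as a percentage of colony numbers. Mean of n = 3, with SD.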

Aspc‐1 cells [2] = assay: Wound healing assay; assay type: cell-based, human; settings: 18 hours
BT474 = settings: BT474, Breast cancer; ref Zhang et al (2016) 35; cited from earlier work
AKT = assay: Western blot, AKT phosphorylation; assay type: cell-based, human; settings: Aspc‐1 and Bxpc‐3 cells, 12 hours
In short: (§1)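 Aspc-1 and Bxpc-3 cells were grown overnight in complete medium and treated with test compound for 12 h. Cells were lysed in RIPA buffer and protein was quantified. Lysates were run on SDS-PAGE and transferred to PVDF, then blocked 2 h in TBS-T with 5% non-fat milk. Blots were probed for pAKT Ser473, pERK Thr202/Tyr204, pSTAT3 Tyr705, the matching total proteins and β-actin. Detection was by enhanced chemiluminescence.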

NCI‐N87 = assay: MTT antiviability assay; assay type: cell-based; settings: Homo sapiens, NCI-N87, 72 h
CFPAC = assay: MTT antiviability assay; assay type: cell-based; settings: Homo sapiens, 72 h
A375 = assay: MTT antiviability assay; assay type: cell-based; settings: Homo sapiens, A-375, 72 h
[3] = Body weight during treatment in xenograft models; assay type: in vivo, NOD‐SCID mice; settings: Aspc‐1 and Bxpc‐3 xenograft models; 20 or 40 mg/kg/d p.o., 18 days
In short: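 Six‑week‑old female NOD‑SCID mice received 5 × 10⁶–1 × 10⁷ cells s.c. in the right flank and were grouped (6 per group) at about 200 mm³. Test compound in 25% (v/v) PEG400 plus 5% DMSO in deionized water was given by oral gavage once daily for 18 days, alongside vehicle controls. Mean body weight with SD was recorded.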

[4] = test system: Miapaca‐2 metastatic model; assay: Experimental metastasis assay; assay type: in vivo, NOD‐SCID mice; settings: 40 mg/kg/d
In short: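 Miapaca‑2 cells (5 × 10⁶) were injected into the tail vein of 5‑ to 6‑week‑old female NOD‑SCID mice. Mice were randomized immediately into 5 groups of 6 and given test compound p.o. at 20 or 40 mg/kg, comparators, or vehicle. […] Kaplan–Meier analysis used a log rank test against control.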

KG‐1a = assay: MTT antiviability assay; assay type: cell-based; settings: Homo sapiens, 72 h
Aspc‐1 = assay: MTT antiviability assay; assay type: cell-based; settings: Homo sapiens, ASPC1, 72 h
Bxpc‐3 cells [5] = assay: EdU incorporation; assay type: cell-based, human; settings: 24 hours
In short: (§2)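 Cells were seeded overnight at 5000-8000 per well in 96-well plates, then exposed to test compound for 24 h. Cells were then incubated with EdU followed by Hoechst, using a commercial kit per manufacturer's instructions. EdU marks proliferating cells and Hoechst marks nuclei. The read-out was the percentage of EdU-positive cells, as mean of n = 3 with SD.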

STAT3 = assay: Western blot, STAT3 phosphorylation; assay type: cell-based, human; settings: Aspc‐1 and Bxpc‐3 cells, 12 hours
In short: as §1

MDA‐MB‐436 = assay: MTT antiviability assay; assay type: cell-based; settings: Homo sapiens, MDA-MB-436, 72 h
cleaved caspase‐3 = assay: Immunohistochemistry of xenograft tumor tissues; assay type: in vivo, NOD‐SCID mice; settings: xenograft models; LY‐1816 40 mg/kg/d p.o., gemcitabine 80 mg/kg/wk; IHC
In short: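 Aspc‑1 or Bxpc‑3 s.c. tumors in NOD‑SCID mice were dosed p.o. daily from about 200 mm³, with vehicle controls. At study end, tumors were resected. Frozen sections were immunostained and imaged by light microscopy, and cleaved caspase‑3‑positive cells were counted.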

Lyn = Lyn (Homo sapiens, UniProt P07948); assay: Radiometric kinase IC50 assay; assay type: biochemical
Lyn, sequence (P07948 whole entry): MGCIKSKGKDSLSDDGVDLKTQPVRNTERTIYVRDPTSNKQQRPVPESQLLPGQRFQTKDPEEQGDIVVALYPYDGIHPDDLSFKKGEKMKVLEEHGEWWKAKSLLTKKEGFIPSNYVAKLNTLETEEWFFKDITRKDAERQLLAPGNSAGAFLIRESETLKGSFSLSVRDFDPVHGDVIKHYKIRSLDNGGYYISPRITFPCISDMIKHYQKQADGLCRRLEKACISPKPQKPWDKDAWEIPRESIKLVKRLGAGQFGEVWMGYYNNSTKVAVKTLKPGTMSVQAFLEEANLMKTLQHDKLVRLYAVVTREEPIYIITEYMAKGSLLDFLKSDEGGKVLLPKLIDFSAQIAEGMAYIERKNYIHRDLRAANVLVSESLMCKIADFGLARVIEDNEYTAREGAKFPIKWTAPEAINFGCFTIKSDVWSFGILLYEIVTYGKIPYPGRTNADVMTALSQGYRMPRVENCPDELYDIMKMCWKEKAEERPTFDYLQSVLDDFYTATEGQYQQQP

Aspc‐1 cells [6] = assay: EdU incorporation; assay type: cell-based, human; settings: 24 hours
In short: as §2

HCC1937 = settings: HCC1937, Triple negative breast cancer; mean ± SD; ref Zhang et al (2016) 35; cited from earlier work
PANC‐1 = assay: MTT antiviability assay; assay type: cell-based; settings: Homo sapiens, PANC-1, 72 h
ERK = assay: Western blot, ERK phosphorylation; assay type: cell-based, human; settings: Aspc‐1 and Bxpc‐3 cells, 12 hours
In short: as §1

Aspc‐1 xenograft = assay: Subcutaneous xenograft model; assay type: in vivo, NOD‐SCID mice; settings: Aspc‐1 model
In short: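 Female NOD‑SCID mice bearing s.c. right‑flank tumors (5 × 10⁶–1 × 10⁷ cells injected) were randomized at 100–200 mm³ (6–7 per group). They received test compound in 25% PEG400/5% DMSO/water by oral gavage once daily for 18 days, or vehicle. Tumors were measured by caliper every 3 days, with volume = length × width² × 0.5.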

FOSL1 = assay: Western blot, FOSL1 expression in intact cells; assay type: cell-based, human; settings: 12 hours
HT29 = settings: HT29, Colorectal carcinoma; mean ± SD; ref Zhang et al (2016) 35; cited from earlier work
ZR‐75‐1 = settings: ZR‐75‐1, Breast cancer; ref Zhang et al (2016) 35; cited from earlier work
Bxpc‐3 cells [7] = assay: Transwell invasion assay; assay type: cell-based, human
In short: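 Inserts were precoated with polymerized collagen type I. Cells were seeded on the insert bottom in serum‑free medium with serial dilutions of test compound or vehicle, with 10% FBS medium in the lower chamber. After one day, cells were stained with calcein‑AM and optical sections taken at 10‑μm intervals. Invasion was scored as cells moving >20 μm into collagen; n = 3, mean with SD.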

Yes, sequence (P07947 whole entry): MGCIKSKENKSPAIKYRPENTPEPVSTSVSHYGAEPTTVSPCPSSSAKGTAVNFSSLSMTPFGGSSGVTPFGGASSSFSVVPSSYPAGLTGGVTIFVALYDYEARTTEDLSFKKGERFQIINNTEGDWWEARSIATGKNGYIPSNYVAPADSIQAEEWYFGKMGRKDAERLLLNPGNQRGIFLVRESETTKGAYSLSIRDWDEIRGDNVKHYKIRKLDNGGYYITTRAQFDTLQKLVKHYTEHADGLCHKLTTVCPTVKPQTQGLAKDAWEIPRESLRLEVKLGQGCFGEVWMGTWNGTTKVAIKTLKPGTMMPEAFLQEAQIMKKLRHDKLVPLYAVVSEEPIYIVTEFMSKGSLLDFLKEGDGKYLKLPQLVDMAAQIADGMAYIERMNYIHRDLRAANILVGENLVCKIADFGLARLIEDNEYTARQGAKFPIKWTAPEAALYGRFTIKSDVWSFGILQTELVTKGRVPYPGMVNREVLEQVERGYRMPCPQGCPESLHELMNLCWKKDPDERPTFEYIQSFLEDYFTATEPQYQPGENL

For `Cc1ccc(NC(=O)c2ccc(C)c(C(F)(F)F)c2)cc1C#Cc1nn(C2CCC(O)CC2)c2ncnc(N)c12` (centres unmarked) [LY‐1816, N‐(3‐((4‐amino‐1‐(4‐hydroxycyclohexyl)‐1H‐pyrazolo[3,4‐d]pyrimidin‐3‐yl)ethynyl)‐4‐methylphenyl)‐4‐methyl‐3‐(trifluoromethyl)benzamide], the IC50 (Yes) is given as 0.001 µM, the IC50 (HepG2) is given as over 10 µM and the colony growth (Bxpc‐3 cells [1]) is given as “significantly inhibited the colony growth”. For the same molecule, the cell migration (Aspc‐1 cells [2]) was “dose‐dependently reduced cell migration”, the IC50 (BT474) was over 10 µM and the “phosphorylation of AKT” value (AKT) was “very weak or no impact on the phosphorylation of ERK and AKT”. The IC50 (NCI‐N87) was 0.147 ± 0.044 µM, the IC50 (CFPAC) was 0.096 ± 0.06 µM and the IC50 (A375) was 0.134 ± 0.002 µM. For the same molecule, the body weight [3] was “no significant decrease in body weight”, the “mice alive at day 105” value [4] was 33% and the IC50 (KG‐1a) was over 10 µM. The IC50 (Aspc‐1) was 0.054 ± 0.008 µM, the “DNA replication (EdU)” value (Bxpc‐3 cells [5]) was “dose‐dependently suppress the DNA replication” and the “phosphorylation of STAT3” value (STAT3) was “significantly inhibit STAT3 phosphorylation”. For the same molecule, the IC50 (MDA‐MB‐436) was over 10 µM, the “cleaved caspase‐3 stain in tumor tissues” value (cleaved caspase‐3) was “considerable ability to induce apoptosis” and the IC50 (Lyn) was 0.004 µM. The “DNA replication (EdU)” value (Aspc‐1 cells [6]) was “dose‐dependently suppress the DNA replication”, the IC50 (HCC1937) was 0.455 ± 0.087 µM and the IC50 (PANC‐1) was 0.123 ± 0.015 µM. The “phosphorylation of ERK” value (ERK) was “very weak or no impact on the phosphorylation of ERK and AKT”, the “tumor‐inhibition rate” value (Aspc‐1 xenograft; 40 mg/kg daily, orally, 18 days) was over 90% and the antitumor activity (Aspc‐1 xenograft; LY‐1816 20 or 40 mg/kg/d p.o., dasatinib 40 mg/kg/d p.o., gemcitabine 80 mg/kg once a week) was “dose‐dependent tumor inhibitory activities”. The FOSL1 expression (FOSL1; 10 PDAC cell lines) was “downregulated the FOSL1 expression”, the FOSL1 expression (FOSL1; HT29 and HCT116 cells) was “relatively weak potency” and the IC50 (HT29) was 0.231 ± 0.012 µM. The IC50 (ZR‐75‐1) was about 10 µM and the cell invasion (Bxpc‐3 cells [7]) was “significantly suppressed the invasion”.
